# Assay results as given in ChEMBL document CHEMBL1155075, “Inhibition of the signal transducer and activator of transcription-3 (STAT3) signaling pathway by 4-oxo-1-phenyl-1,4-dihydroquinoline-3-carboxylic acid esters” (J Med Chem, 2008).
# Calls of active or inactive are those of the source. The rule behind the calls is not given here.
# Legend:
# [1] = molecular target: Signal transducer and activator of transcription 3 (Homo sapiens) (UniProt P40763); assay: Inhibition of STAT3 Y705 phosphorylation in human HeLa cells by Western blot analysis; assay type: cell-based
# Signal transducer and activator of transcription 3 (Homo sapiens), sequence (P40763 whole entry): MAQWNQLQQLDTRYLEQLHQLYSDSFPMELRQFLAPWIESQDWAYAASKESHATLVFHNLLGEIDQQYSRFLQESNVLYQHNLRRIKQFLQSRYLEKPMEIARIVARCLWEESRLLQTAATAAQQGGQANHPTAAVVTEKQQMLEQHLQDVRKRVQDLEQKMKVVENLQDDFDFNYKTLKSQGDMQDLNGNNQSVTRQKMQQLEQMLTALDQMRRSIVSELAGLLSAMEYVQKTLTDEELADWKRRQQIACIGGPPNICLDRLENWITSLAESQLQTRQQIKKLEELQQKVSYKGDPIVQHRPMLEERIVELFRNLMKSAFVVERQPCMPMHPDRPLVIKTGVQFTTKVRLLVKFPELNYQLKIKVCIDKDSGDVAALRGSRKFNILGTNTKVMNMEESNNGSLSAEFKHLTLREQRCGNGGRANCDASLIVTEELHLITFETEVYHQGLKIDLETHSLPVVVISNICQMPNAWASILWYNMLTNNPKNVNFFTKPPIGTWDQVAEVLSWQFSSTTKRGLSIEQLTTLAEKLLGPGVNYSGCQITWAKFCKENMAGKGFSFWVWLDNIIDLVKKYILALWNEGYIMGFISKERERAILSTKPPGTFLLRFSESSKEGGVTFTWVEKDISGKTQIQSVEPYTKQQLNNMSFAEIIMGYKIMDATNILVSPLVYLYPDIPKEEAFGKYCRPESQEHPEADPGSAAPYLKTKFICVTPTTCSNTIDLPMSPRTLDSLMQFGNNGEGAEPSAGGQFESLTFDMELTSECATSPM
# [2] = molecular target: Signal transducer and activator of transcription 3 (Homo sapiens) (UniProt P40763); assay: Inhibition of IFN-alpha-induced STAT3 Y705 phosphorylation in serum starved human HeLa cells by Western blot analysis; assay type: cell-based
# Method in brief: (§1)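 HeLa or DU145 cells in DMEM + 10% heat-inactivated FBS, ~80% confluent, were serum-starved overnight and treated with compound for 1 h. IFN-alpha 20000 units/mL was then added for 20 min. Cells were collected in 1.1X LDS sample buffer, sonicated, and analysed by Western blot for phospho-STAT3 Y705 with fluorescent secondary detection.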
# [3] = molecular target: Signal transducer and activator of transcription 3 (Homo sapiens) (UniProt P40763); assay: Inhibition of STAT3 Y705 phosphorylation in human DU145 cells by Western blot analysis; assay type: cell-based; conditions: DU-145
# [4] = molecular target: Signal transducer and activator of transcription 3 (Homo sapiens) (UniProt P40763); assay: Inhibition of IFN-alpha-induced STAT3 Y705 phosphorylation in serum starved human DU145 cells by Western blot analysis; assay type: cell-based; conditions: DU-145; method in brief: as §1
# U-266 [5] = assay: Induction of apoptosis in human U266 cells assessed as caspase activation after 4 days by Apo-ONE Homogeneous caspase 3/7 assay; assay type: functional, cell-based
# Method in brief: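 Homogeneous caspase 3/7 (Apo-ONE) luminescent/fluorescent signal used as apoptosis read-out in cells under compound treatment. U266 cultured in RPMI1640 with 10% heat-inactivated FBS and Pen-Strep.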
# [6] = molecular target: RAC-alpha serine/threonine-protein kinase (Homo sapiens) (UniProt P31749); assay: Inhibition of AKT-mTOR pathway in human U266 cells assessed as p70S6 kinase T389 phosphorylation by Western blot; assay type: cell-based; conditions: U-266
# RAC-alpha serine/threonine-protein kinase (Homo sapiens), sequence (P31749 whole entry): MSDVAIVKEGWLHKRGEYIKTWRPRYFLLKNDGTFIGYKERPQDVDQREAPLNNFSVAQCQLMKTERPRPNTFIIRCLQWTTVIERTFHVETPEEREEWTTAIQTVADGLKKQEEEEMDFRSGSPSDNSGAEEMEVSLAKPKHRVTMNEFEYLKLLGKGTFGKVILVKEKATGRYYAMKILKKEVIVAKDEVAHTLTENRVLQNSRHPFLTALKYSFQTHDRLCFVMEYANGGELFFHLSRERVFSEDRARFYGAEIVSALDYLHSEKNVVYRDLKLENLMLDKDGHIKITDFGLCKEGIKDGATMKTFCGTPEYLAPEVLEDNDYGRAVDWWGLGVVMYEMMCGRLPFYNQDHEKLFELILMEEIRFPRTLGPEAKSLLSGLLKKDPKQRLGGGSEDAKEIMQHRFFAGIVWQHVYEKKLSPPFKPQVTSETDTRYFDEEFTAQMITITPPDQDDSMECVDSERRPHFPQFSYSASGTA
# Method in brief: (§2)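 Steady-state phosphorylation: exponentially growing U266 cells (1 × 10⁶ cells at 2 × 10⁵ cells/mL, RPMI1640 + 10% FBS) were treated with compound for 1 h. Cells were lysed in PhosphoSafe reagent with protease inhibitors. Western blot used primary antibodies (1:1000, 2 h) and fluorescent secondaries (1 h) at room temperature. A representative blot from several repeats is shown.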
# [7] = molecular target: RAC-alpha serine/threonine-protein kinase (Homo sapiens) (UniProt P31749); assay: Inhibition of AKT-mTOR pathway in human U266 cells assessed as S6-S240/244 phosphorylation by Western blot; assay type: cell-based; conditions: U-266; method in brief: as §2
# [8] = Inhibition of MAPK pathway in human U266 cells assessed as p44/42 MAPK T202/204 phosphorylation by Western blot; assay type: cell-based; conditions: U-266; method in brief: as §2
# [9] = molecular target: Signal transducer and activator of transcription 3 (Homo sapiens) (UniProt P40763); assay: Inhibition of STAT3 S727 phosphorylation in human U266 cells; assay type: cell-based; conditions: U-266; method in brief: as §2
# [10] = molecular target: Signal transducer and activator of transcription 3 (Homo sapiens) (UniProt P40763); assay: Inhibition of IL6-induced STAT3 Y705 phosphorylation in serum starved human U266 cells by Western blot analysis; assay type: cell-based; conditions: U-266
# [11] = molecular target: Signal transducer and activator of transcription 3 (Homo sapiens) (UniProt P40763); assay: Inhibition of IFN-alpha-induced STAT3 Y705 phosphorylation in serum starved human U266 cells by Western blot analysis; assay type: cell-based; conditions: U-266
# Method in brief: (§3)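 U266 cells in RPMI1640 + 10% heat-inactivated FBS were serum-starved 2 h, treated with compound 1 h, then stimulated with human IFN-alpha 20000 units/mL for 20 min. Cells were lysed in PhosphoSafe extraction reagent with protease inhibitors and analysed by Western blot with phospho-specific antibodies. JAK antibodies were used at 1:500 with milk blocking, others at 1:1000. Fluorescent secondaries were used.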
# [12] = molecular target: Tyrosine-protein kinase JAK1 (Homo sapiens) (UniProt P23458); assay: Inhibition of IFN-alpha-induced JAK1 Y1022/1023 phosphorylation in serum starved human U266 cells by Western blot analysis; assay type: cell-based; conditions: U-266; method in brief: as §3
# Tyrosine-protein kinase JAK1 (Homo sapiens), sequence (P23458 whole entry): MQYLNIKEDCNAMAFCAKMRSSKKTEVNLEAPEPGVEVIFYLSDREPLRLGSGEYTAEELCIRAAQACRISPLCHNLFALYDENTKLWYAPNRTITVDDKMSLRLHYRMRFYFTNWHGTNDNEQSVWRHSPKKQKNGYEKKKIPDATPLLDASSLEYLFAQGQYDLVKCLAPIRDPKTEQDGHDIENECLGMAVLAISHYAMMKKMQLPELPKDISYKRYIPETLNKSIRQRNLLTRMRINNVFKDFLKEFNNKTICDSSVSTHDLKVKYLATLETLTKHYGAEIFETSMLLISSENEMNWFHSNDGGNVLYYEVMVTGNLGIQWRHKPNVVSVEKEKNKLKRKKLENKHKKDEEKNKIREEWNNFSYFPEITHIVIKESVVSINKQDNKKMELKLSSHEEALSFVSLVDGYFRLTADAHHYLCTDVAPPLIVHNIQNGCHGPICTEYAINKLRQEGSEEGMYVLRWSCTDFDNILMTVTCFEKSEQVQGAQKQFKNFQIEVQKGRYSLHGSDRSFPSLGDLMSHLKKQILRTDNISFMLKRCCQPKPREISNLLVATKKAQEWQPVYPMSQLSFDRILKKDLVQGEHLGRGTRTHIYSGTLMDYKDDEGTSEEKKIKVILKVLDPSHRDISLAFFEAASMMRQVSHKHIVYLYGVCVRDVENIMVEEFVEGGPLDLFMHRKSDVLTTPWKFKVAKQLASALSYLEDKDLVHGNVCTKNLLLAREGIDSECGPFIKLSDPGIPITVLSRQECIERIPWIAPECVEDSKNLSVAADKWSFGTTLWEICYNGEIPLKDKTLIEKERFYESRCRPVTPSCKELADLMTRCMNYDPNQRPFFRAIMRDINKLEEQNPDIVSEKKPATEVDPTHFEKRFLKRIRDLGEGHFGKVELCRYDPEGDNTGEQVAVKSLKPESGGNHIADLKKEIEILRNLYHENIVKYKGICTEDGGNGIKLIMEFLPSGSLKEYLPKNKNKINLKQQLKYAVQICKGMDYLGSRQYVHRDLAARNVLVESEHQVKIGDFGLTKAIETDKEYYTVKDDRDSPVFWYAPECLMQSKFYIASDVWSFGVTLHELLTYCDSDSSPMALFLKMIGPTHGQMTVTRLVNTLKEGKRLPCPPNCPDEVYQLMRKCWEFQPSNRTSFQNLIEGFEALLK
# [13] = molecular target: Tyrosine-protein kinase JAK2 (Homo sapiens) (UniProt O60674); assay: Inhibition of IFN-alpha-induced JAK2 Y1007/1008 phosphorylation in serum starved human U266 cells by Western blot analysis; assay type: cell-based; conditions: U-266; method in brief: as §3
# Tyrosine-protein kinase JAK2 (Homo sapiens), sequence (O60674 whole entry): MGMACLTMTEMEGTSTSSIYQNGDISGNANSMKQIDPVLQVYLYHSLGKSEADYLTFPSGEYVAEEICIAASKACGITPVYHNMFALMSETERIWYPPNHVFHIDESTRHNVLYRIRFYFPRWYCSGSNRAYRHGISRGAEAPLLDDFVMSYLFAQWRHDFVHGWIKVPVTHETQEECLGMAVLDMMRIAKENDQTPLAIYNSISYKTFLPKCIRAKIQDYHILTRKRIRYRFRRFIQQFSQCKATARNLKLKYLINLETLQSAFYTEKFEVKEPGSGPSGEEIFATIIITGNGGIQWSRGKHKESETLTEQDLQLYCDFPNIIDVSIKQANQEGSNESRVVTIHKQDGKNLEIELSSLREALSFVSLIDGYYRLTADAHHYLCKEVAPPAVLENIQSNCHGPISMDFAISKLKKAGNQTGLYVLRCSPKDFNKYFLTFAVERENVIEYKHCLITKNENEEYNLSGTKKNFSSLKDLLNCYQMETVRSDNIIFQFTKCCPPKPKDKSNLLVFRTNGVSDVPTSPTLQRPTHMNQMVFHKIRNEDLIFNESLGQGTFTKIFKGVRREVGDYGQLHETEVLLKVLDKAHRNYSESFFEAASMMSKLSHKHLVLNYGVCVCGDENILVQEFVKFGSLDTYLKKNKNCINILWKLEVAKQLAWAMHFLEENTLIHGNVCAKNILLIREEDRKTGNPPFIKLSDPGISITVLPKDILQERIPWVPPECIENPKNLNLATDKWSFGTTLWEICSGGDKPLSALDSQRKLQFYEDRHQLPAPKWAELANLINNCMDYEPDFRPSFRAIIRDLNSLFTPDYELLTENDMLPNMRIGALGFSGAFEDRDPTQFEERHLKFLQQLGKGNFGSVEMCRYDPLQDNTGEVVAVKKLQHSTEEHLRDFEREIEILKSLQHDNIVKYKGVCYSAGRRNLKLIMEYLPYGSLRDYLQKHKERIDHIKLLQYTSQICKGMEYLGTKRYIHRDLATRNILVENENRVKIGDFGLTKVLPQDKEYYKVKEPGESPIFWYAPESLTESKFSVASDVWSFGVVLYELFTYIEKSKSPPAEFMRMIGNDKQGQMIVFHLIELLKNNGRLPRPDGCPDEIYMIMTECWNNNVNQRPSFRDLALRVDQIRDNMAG
# [14] = molecular target: Non-receptor tyrosine-protein kinase TYK2 (Homo sapiens) (UniProt P29597); assay: Inhibition of IFN-alpha-induced Tyk2 Y1054/1055 phosphorylation in serum starved human U266 cells by Western blot analysis; assay type: cell-based; conditions: U-266; method in brief: as §3
# Non-receptor tyrosine-protein kinase TYK2 (Homo sapiens), sequence (P29597 whole entry): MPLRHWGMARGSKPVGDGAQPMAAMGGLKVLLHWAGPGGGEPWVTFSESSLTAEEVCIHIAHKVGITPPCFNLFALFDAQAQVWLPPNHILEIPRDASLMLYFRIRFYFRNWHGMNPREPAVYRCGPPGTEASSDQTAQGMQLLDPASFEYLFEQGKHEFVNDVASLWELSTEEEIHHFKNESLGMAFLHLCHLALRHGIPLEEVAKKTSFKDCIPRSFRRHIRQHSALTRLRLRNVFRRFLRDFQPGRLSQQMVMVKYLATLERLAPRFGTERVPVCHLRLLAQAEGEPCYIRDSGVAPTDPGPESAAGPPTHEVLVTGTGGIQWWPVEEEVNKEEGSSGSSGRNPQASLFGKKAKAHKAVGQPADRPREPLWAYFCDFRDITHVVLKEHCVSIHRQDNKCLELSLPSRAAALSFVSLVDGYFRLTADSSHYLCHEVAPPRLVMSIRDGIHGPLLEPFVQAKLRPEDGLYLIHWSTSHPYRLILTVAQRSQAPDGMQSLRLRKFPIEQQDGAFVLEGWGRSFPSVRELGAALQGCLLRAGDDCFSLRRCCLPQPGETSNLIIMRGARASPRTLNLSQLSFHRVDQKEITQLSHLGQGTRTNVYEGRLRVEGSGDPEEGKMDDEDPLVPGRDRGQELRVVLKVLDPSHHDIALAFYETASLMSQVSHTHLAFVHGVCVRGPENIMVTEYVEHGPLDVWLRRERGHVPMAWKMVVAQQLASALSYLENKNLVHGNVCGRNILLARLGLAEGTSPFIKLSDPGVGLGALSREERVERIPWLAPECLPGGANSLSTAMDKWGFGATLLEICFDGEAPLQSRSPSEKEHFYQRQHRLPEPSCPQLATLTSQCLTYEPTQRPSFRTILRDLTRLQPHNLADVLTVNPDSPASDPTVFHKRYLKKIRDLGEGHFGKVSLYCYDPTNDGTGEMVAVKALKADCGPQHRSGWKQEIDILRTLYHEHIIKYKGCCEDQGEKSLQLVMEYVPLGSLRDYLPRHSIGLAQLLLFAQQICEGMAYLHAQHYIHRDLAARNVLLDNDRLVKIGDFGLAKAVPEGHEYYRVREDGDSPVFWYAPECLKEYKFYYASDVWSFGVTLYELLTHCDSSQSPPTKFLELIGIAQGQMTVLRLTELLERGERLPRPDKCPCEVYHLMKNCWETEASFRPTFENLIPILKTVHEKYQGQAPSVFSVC
# [15] = molecular target: T1, Signal transducer and activator of transcription 5A (Homo sapiens) (UniProt P42229); assay: Inhibition of BCR-ABL-activated STAT5 Y694/699 phosphorylation in human K562 cells; assay type: cell-based
# T1 sequence (whole entry): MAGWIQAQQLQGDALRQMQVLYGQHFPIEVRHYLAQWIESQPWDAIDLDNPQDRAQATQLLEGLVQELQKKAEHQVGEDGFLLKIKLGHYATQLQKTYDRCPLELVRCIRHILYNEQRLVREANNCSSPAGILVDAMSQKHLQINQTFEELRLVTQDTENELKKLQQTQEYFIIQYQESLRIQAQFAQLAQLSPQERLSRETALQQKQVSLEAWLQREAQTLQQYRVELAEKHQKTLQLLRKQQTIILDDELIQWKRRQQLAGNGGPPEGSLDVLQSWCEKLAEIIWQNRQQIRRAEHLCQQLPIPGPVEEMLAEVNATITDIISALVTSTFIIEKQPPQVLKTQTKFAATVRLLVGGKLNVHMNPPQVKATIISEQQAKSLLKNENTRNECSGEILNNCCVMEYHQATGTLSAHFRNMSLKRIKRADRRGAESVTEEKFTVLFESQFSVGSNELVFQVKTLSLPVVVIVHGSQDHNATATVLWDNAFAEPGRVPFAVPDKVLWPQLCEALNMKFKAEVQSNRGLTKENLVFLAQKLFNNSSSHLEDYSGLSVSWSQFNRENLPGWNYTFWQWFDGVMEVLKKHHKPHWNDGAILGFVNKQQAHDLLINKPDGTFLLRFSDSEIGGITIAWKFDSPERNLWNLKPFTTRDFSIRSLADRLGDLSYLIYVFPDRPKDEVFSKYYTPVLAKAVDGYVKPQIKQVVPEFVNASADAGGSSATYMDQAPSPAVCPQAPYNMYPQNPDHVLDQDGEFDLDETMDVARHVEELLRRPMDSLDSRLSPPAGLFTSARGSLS
# Method in brief: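 K562 cells (1 × 10⁶ cells at 1 × 10⁶ cells/mL, RPMI1640 + 10% FBS) were treated with compound for 1 h. Lysates in PhosphoSafe reagent were analysed by Western blot with anti-phospho-STAT5 Tyr694/Tyr699 (1:1000) and fluorescent secondary detection.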
# A-431 = assay: Inhibition of EGF-stimulated MAPK activation in human A431 cells; assay type: cell-based
# [16] = molecular target: Tyrosine-protein kinase JAK1 (Homo sapiens) (UniProt P23458); assay: Inhibition of JAK1 at 1 uM
# Method in brief: (§4)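 In vitro JAK1, JAK2 and JAK3 enzyme kinase assay, each tested at 1 and 10 µM compound.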
# [17] = molecular target: Tyrosine-protein kinase JAK2 (Homo sapiens) (UniProt O60674); assay: Inhibition of JAK2 at 1 uM; method in brief: as §4
# [18] = molecular target: T2, Tyrosine-protein kinase JAK3 (Homo sapiens) (UniProt P52333); assay: Inhibition of JAK3 at 1 uM; method in brief: as §4
# T2 sequence (whole entry): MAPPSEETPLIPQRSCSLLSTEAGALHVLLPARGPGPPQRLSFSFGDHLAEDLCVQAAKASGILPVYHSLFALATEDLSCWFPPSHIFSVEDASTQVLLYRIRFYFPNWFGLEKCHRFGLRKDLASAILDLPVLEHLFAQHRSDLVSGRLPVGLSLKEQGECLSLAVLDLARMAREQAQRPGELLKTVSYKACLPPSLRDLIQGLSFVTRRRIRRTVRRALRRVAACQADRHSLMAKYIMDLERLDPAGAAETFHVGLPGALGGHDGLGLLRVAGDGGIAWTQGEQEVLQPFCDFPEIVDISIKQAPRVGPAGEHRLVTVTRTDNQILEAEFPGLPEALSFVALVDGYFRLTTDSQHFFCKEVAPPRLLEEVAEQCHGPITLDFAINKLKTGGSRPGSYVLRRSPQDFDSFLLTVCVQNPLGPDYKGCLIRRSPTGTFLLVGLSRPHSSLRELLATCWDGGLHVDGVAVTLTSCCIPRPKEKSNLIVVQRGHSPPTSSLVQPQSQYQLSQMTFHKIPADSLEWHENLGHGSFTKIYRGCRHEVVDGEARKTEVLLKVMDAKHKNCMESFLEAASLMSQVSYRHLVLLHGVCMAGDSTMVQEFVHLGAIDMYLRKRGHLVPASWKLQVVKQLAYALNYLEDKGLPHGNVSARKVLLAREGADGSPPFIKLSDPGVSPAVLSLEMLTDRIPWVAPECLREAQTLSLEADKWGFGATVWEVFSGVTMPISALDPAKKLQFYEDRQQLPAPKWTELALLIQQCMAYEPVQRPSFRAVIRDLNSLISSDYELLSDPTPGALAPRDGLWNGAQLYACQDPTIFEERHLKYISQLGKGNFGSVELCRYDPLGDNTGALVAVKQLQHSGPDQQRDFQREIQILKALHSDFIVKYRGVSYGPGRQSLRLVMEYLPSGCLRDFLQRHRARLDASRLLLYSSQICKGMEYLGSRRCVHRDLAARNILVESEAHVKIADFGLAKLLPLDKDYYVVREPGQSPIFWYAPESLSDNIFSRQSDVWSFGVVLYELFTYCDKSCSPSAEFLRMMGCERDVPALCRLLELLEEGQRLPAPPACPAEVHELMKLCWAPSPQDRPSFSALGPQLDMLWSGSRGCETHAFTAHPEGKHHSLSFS
# [19] = molecular target: Tyrosine-protein kinase JAK1 (Homo sapiens) (UniProt P23458); assay: Inhibition of JAK1 at 10 uM; method in brief: as §4
# [20] = molecular target: Tyrosine-protein kinase JAK2 (Homo sapiens) (UniProt O60674); assay: Inhibition of JAK2 at 10 uM; method in brief: as §4
# [21] = molecular target: T2, Tyrosine-protein kinase JAK3 (Homo sapiens); assay: Inhibition of JAK3 at 10 uM; method in brief: as §4
# U-266 [22] = assay: Inhibition of Bcl2-like 1 transcription in human U266 cells at 0.5 uM after 6 hrs by microarray analysis; assay type: functional, cell-based
# Method in brief: (§5)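 U266 cells were seeded at 1 × 10⁶ cells/mL and treated 6 h in triplicate. RNA was purified, and 2-5 µg total RNA was converted to biotin-labelled cRNA by oligo-T7 reverse transcription and in vitro transcription with biotin-UTP/CTP. mRNA levels were then measured by microarray.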
# U-266 [23] = assay: Inhibition of MCL1 transcription in human U266 cells at 0.5 uM after 6 hrs by microarray analysis; assay type: functional, cell-based; method in brief: as §5
# U-266 [24] = assay: Inhibition of cyclin D1 transcription in human U266 cells at 0.5 uM after 6 hrs by microarray analysis; assay type: functional, cell-based; method in brief: as §5
# A2780 = assay: Induction of apoptosis in human A2780 cells assessed as caspase activation after 4 days by Apo-ONE Homogeneous caspase 3/7 assay; assay type: functional, cell-based
# U-266 [25] = assay: Inhibition of cyclin D1 transcription in human U266 cells at 100 uM after 6 hrs by microarray analysis; assay type: functional, cell-based; method in brief: as §5
# U-266 [26] = assay: Inhibition of Bcl2-like 1 transcription in human U266 cells at 100 uM after 6 hrs by microarray analysis; assay type: functional, cell-based; method in brief: as §5
# U-266 [27] = assay: Inhibition of MCL1 transcription in human U266 cells at 100 uM after 6 hrs by microarray analysis; assay type: functional, cell-based; method in brief: as §5
smiles,measurement,setting,value
CCOC(=O)c1cn(-c2c(F)c(F)c(C#N)c(F)c2F)c2c(F)c(F)c(F)cc2c1=O,Activity,[1],Active
same,Activity,[2],Active
same,Activity,[3],Active
same,Activity,[4],Active
same,Activity,U-266 [5],Active
same,Activity,[6],inactive
same,Activity,[7],inactive
same,Activity,[8],inactive
same,Activity,[9],inactive
same,Activity,[10],Active
same,Activity,[11],Active
same,Activity,[12],Active
same,Activity,[13],Active
same,Activity,[14],Active
same,Activity,[15],inactive
same,Activity,A-431,inactive
same,Activity,[16],inactive
same,Activity,[17],inactive
same,Activity,[18],inactive
same,Activity,[19],inactive
same,Activity,[20],inactive
same,Activity,[21],inactive
same,Activity,U-266 [22],Active
same,Activity,U-266 [23],Active
same,Activity,U-266 [24],Active
CCOC(=O)c1cn(-c2c(F)c(F)c(F)c(F)c2F)c2c(F)c(F)c(F)c(F)c2c1=O,Activity,U-266 [5],Active
same,Activity,A2780,inactive
N#C/C(=C\c1ccc(O)c(O)c1)C(=O)NCc1ccccc1,Activity,U-266 [25],Active
same,Activity,U-266 [26],Active
same,Activity,U-266 [27],Active
